Source: ChEMBL document CHEMBL4480399, “Identification of a Benzimidazolecarboxylic Acid Derivative (BAY 1316957) as a Potent and Selective Human Prostaglandin E2 Receptor Subtype 4 (hEP4-R) Antagonist for the Treatment of Endometriosis” (J Med Chem, 2019)
≈ marks a conversion by molar mass, not a printed value. One block for each compound: values may come before it. Calls of active or inactive are those of the source.

Key:
[1] = Intrinsic clearance in Han Wistar rat hepatocytes assessed as blood clearance at 1 uM after 90 mins by LC-MS/MS analysis; type: ADME, cell-based, Hepatocyte
Summary of the method: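 Rat hepatocytes isolated with a Percoll gradient, viability by trypan blue; 1.0 × 10^6 viable cells/mL in WME + 5% FCS, compound at 1 µM, shaken at 580 rpm. Sampled 2–90 min into cold methanol; LC-MS/MS.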

[2] = biological target: Prostaglandin E2 receptor EP4 subtype (Homo sapiens, UniProt P35408); assay: Antagonist activity at human EP4R assessed as inhibition of agonist-induced cAMP production by fluorescent cAMP tracer cAMP-d2 based FRET assay; type: functional
[3] = biological target: Prostaglandin E2 receptor EP4 subtype (Mus musculus, UniProt P32240); assay: Antagonist activity at mouse EP4R assessed as inhibition of agonist-induced cAMP production by fluorescent cAMP tracer cAMP-d2 based FRET assay; type: functional
[4] = Apparent permeability from apical to basolateral side in human Caco2 cells at 2 uM after 2 hrs by LC/MS/MS analysis; type: ADME, cell-based; details: Caco-2
Summary of the method: (§1)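 Caco-2 cells seeded at 4.5 x 10^4 per well on 0.4 µm inserts and grown 15 days. Assay in FCS-free Hepes-carbonate buffer pH 7.2, with TEER checked. Compound at 2 µM final added apically or basolaterally; both sides sampled before and after 2 h at 37 °C. Papp from peak areas; efflux ratio = Papp B-A / Papp A-B; recovery calculated.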

[5] = Efflux ratio of apparent permeability in human Caco2 cells at 2 uM after 2 hrs by LC/MS/MS analysis; type: ADME, cell-based; details: Caco-2; summary of the method: as §1
Rattus norvegicus = assay: Antinociceptive activity in Sprague-Dawley rat model of dmPGE2-induced pain behavior assessed as increase in paw withdrawal thresholds at 5 mg/kg, po pretreated 60 mins before dmPGE2 addition and measured after 30 mins post dmPGE2 injection; type: functional, organism-based
Summary of the method: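 Male Sprague-Dawley rats, 220–265 g. Compound suspended in 0.5% CMC and given orally; vehicle controls. At 60 min, 10 µg dmPGE2 in PBS injected into the plantar surface of the left hind paw. Electronic von Frey thresholds taken 30 min later, mean of 3 per paw, against day −1 baseline. Mean ±SD; Grubbs outlier test; 1-way ANOVA with Dunnett's test.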

[6] = Lipophilicity, log D of the compound at pH 7.4; type: physicochemical; details: buffer
[7] = Kinetic solubility of the compound; type: physicochemical; details: read-out: Kinetic_solubility
[8] = biological target: T1, UDP-glucuronosyltransferase 1A1 (Homo sapiens, UniProt P22309); assay: Drug metabolism in human hepatocytes assessed as UGT1A1-mediated acylglucuronide metabolite formation at 10 uM after 4 hrs by HPLC-UV and mass spectrometric analysis; type: ADME, cell-based
T1 sequence (P22309 whole entry): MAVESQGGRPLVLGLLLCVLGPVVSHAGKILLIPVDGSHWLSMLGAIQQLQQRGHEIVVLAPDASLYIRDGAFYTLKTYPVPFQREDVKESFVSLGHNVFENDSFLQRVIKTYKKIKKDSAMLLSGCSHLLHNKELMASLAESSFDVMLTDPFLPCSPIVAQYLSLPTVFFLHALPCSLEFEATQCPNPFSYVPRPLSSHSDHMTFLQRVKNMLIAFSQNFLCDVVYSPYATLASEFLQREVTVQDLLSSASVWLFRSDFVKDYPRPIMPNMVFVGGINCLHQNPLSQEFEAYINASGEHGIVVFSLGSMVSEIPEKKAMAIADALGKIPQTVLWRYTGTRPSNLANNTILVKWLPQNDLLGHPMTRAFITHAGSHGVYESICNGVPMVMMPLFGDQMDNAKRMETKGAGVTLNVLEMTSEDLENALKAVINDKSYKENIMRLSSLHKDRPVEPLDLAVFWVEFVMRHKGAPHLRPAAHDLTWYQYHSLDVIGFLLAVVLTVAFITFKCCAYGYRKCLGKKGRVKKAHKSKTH

[9] = biological target: T2, UDP-glucuronosyltransferase 1A1 (Rattus norvegicus, UniProt Q64550); assay: Drug metabolism in rat hepatocytes assessed as UGT1A1-mediated acylglucuronide metabolite formation at 10 uM after 4 hrs by HPLC-UV and mass spectrometric analysis; type: ADME, cell-based
T2 sequence (Q64550 whole entry): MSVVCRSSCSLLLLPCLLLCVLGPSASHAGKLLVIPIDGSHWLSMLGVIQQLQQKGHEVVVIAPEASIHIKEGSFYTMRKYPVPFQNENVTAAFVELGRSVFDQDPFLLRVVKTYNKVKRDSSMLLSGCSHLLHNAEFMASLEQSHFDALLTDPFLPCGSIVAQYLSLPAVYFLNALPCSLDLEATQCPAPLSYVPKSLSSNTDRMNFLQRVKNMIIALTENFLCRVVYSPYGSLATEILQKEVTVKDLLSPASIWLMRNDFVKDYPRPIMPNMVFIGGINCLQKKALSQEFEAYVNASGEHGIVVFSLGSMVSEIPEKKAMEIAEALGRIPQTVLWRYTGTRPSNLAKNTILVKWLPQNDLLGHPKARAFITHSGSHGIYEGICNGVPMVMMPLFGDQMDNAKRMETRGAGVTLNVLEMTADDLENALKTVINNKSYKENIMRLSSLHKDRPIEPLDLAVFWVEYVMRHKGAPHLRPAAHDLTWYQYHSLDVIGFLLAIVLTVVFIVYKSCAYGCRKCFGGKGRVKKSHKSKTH

[10] = Half life in Wistar rat at 1 mg/kg, iv by LC-MS/MS analysis; type: ADME, organism-based; details: in vivo
Summary of the method: (§2)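 Male Wistar rats dosed iv (0.3–1 mg/kg) or intragastrically (0.5–10 mg/kg) as solutions with solubilizers such as PEG400; cassette dosing of up to 3 compounds in some studies. Jugular blood taken 2 min to 24 h into Li-heparin tubes. Plasma precipitated with acetonitrile and run by LC-MS/MS. Non-compartmental PK analysis.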

[11] = Dose normalized AUC in Wistar rat at 1 mg/kg, po by LC-MS/MS analysis; type: ADME, organism-based; details: in vivo; summary of the method: as §2
[12] = Blood clearance in Wistar rat at 1 mg/kg, iv by LC-MS/MS analysis; type: ADME, organism-based; details: whole blood; summary of the method: as §2
[13] = Volume of distribution at steady state in Wistar rat at 1 mg/kg, iv by LC-MS/MS analysis; type: ADME, organism-based; details: in vivo, read-out: Vdss; summary of the method: as §2
[14] = Blood clearance in Wistar rat at 1 mg/kg, po by LC-MS/MS analysis; type: ADME, organism-based; details: whole blood; summary of the method: as §2
[15] = Volume of distribution at steady state in Wistar rat at 1 mg/kg, po by LC-MS/MS analysis; type: ADME, organism-based; details: in vivo; summary of the method: as §2
[16] = Oral bioavailability in Wistar rat at 1 mg/kg by LC-MS/MS analysis; type: ADME, organism-based; details: in vivo; summary of the method: as §2
[17] = Kinetic solubility of the compound at pH 6.5; type: physicochemical; details: buffer, read-out: Kinetic_solubility

Prostaglandin E2 receptor EP4 subtype (Homo sapiens, UniProt P35408), sequence (P35408 whole entry): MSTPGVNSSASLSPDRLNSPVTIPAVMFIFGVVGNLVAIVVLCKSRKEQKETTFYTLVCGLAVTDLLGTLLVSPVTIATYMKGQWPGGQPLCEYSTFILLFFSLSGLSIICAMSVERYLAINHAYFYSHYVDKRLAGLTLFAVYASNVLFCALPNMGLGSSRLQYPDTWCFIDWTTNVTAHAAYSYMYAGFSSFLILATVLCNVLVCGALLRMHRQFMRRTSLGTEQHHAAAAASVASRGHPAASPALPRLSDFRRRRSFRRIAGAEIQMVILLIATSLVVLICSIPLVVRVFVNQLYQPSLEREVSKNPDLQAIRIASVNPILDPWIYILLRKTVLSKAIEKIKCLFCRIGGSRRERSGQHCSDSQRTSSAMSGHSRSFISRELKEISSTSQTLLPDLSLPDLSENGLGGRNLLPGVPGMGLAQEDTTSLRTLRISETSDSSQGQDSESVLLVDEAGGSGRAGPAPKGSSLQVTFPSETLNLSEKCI
Prostaglandin E2 receptor EP4 subtype (Mus musculus, UniProt P32240), sequence (P32240 whole entry): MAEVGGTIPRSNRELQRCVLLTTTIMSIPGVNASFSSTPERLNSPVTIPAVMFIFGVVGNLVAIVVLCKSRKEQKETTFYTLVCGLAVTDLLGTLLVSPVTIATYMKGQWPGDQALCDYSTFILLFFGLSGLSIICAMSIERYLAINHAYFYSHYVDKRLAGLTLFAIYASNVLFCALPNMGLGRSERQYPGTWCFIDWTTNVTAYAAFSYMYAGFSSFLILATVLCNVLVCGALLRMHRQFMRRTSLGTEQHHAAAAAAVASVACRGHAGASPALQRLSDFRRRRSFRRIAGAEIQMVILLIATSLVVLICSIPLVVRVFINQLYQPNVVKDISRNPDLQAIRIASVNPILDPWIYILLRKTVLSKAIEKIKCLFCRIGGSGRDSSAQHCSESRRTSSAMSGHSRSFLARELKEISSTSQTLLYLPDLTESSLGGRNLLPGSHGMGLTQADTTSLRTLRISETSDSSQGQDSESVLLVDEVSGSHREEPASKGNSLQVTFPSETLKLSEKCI

Compound: CCn1c2ccccc2c2cc(-c3nc4cc(C(=O)NS(C)(=O)=O)ccc4n3CCOC)ccc21
- CLhep predicted at […], 1 µM [1]: 26.7 mL/min/kg

Compound: CCn1c2ccccc2c2cc(-c3nc4cc(C(=O)O)c(Cl)cc4n3CCOC)ccc21
- IC50 [2]: 751 nM

Compound: CCn1c2ccccc2c2cc(-c3nc4cc(C(=O)O)c(F)cc4n3CCOC)ccc21
- IC50 [2]: 34.6 nM

Compound: CCn1c2ccccc2c2cc(-c3nc4cc(C(=O)O)ccc4n3CCOC)ccc21
- IC50 [2]: 4.7 nM
- IC50 [3]: 81 nM

Compound: CCn1c2ccccc2c2cc(-c3nc4cc(C(=O)O)ccc4n3C)ccc21
- IC50 [2]: 166 nM

Compound: CCn1c2ccccc2c2cc(-c3nc4c(F)c(C(=O)O)ccc4n3CCOC)ccc21
- IC50 [2]: 4.3 nM

Compound: CCn1c2ccccc2c2cc(-c3nc4c(Cl)c(C(=O)O)ccc4n3CCOC)ccc21
- IC50 [2]: 15.9 nM

Compound: CCn1c2ccc(-c3nc4c(C)c(C(=O)O)ccc4n3CCOC)cc2c2c(Cl)cccc21
- IC50 [2]: 65.5 nM

Compound: CCn1c2ccccc2c2cc(-c3nc4cc(-c5noc(=O)[nH]5)ccc4n3CCOC)ccc21
- IC50 [2]: 6.1 nM
- Papp A→B at 2 h, 2 µM [4]: 2.63 ×10⁻⁶ cm/s
- efflux ratio at 2 h, 2 µM [5]: 3.3
- CLhep predicted at […], 1 µM [1]: 11.7 mL/min/kg

Compound: CCn1c2ccc(-c3nc4c(C)c(C(=O)O)ccc4n3CCOC)cc2c2cccc(C)c21
- IC50 [2]: 4.2 nM

Compound: CCn1c2ccccc2c2cc(-c3nc4cc(C(=O)O)ccc4n3-c3ccccc3)ccc21
- IC50 [2]: 3120 nM

Compound: CCn1c2ccc(C)cc2c2cc(-c3nc4c(C)c(C(=O)O)ccc4n3CCOC)ccc21
- Activity (Rattus norvegicus): Active

Compound: CCn1c2ccccc2c2cc(-c3nc4cc(-c5nnn[nH]5)ccc4n3CCOC)ccc21
- IC50 [2]: 6.8 nM

Compound: Cn1c2ccccc2c2cc(-c3nc4cc(C(=O)O)ccc4n3CC3CC3)ccc21
- IC50 [2]: 34.2 nM

Compound: CCn1c2ccccc2c2cc(-c3nc4cc(C(=O)O)ccc4n3CC3CC3)ccc21
- IC50 [2]: 12.8 nM
- IC50 [3]: 113 nM
- logD [6]: 3
- solubility kinetic [7]: 3.2 µg/mL (≈ 7.81 µM)

Compound: CCn1c2ccccc2c2cc(-c3nc4c(C)c(C(=O)O)ccc4n3CCOC)ccc21
- IC50 [2]: 24.7 nM
- Papp A→B at 2 h, 2 µM [4]: 13.5 ×10⁻⁶ cm/s
- efflux ratio at 2 h, 2 µM [5]: 1.1
- Drug metabolism [8]: Metabolite_Detected
- Drug metabolism [9]: Metabolite_Detected
- half-life [10]: 4.9 h
- AUC/dose [11]: 20 kg·h/L
- clearance [12]: 1 mL/min/kg
- Vd [13]: 0.36 L/kg
- CL/F [14]: 1 mL/min/kg
- Vdss [15]: 0.36 L/kg
- bioavailability [16]: 92%
- CLhep predicted at […], 1 µM [1]: 1.67 to 2.5 mL/min/kg
- solubility kinetic [17]: 150 µg/mL (≈ 351 µM)

Compound: CCn1c2ccc(OC(F)(F)F)cc2c2cc(-c3nc4c(C)c(C(=O)O)ccc4n3CCOC)ccc21
- IC50 [2]: 366 nM

The next lines start with the values.

- IC50 [2]: 222 nM
Compound: CCn1c2ccccc2c2cc(-c3nc4cc(S(=O)(=O)O)ccc4n3CCOC)ccc21

- IC50 [2]: 148 nM
Compound: CCn1c2ccccc2c2cc(-c3nc4cc(C(=O)NS(=O)(=O)N(C)C)ccc4n3CCOC)ccc21

- IC50 [2]: 54.6 nM
Compound: CCn1c2ccc(-c3nc4c(C)c(C(=O)O)ccc4n3CCOC)cc2c2c(C)cccc21

- Papp A→B at 2 h, 2 µM [4]: 1.24 ×10⁻⁶ cm/s
- efflux ratio at 2 h, 2 µM [5]: 0.9
- CLhep predicted at […], 1 µM [1]: 30 mL/min/kg
Compound: CCn1c2ccccc2c2cc(-c3nc4cc(-c5n[nH]c(=O)o5)ccc4n3CCOC)ccc21

- IC50 [2]: 17.4 nM
Compound: CCn1c2ccc(-c3nc4c(C)c(C(=O)O)ccc4n3CCOC)cc2c2cc(C(F)(F)F)ccc21

- IC50 [2]: 1420 nM
Compound: CCn1c2ccccc2c2cc(-c3nc4ccc(C(=O)O)cc4n3CCOC)ccc21

- IC50 [2]: 4.4 nM
- Papp A→B at 2 h, 2 µM [4]: 20.8 ×10⁻⁶ cm/s
- efflux ratio at 2 h, 2 µM [5]: 0.5
- CLhep predicted at […], 1 µM [1]: 10 mL/min/kg
Compound: CCn1c2ccc(Cl)cc2c2cc(-c3nc4c(C)c(C(=O)O)ccc4n3CCOC)ccc21

- IC50 [2]: 51.5 nM
Compound: CCn1c2ccccc2c2cc(-c3nc4cc(C(=O)O)ccc4n3CC3CCO3)ccc21 (stereo not drawn)

- IC50 [2]: 286 nM
- logD [6]: 4.1
- solubility kinetic [7]: < 0.1 µg/mL
Compound: CCn1c2ccccc2c2cc(-c3nc4cc(C(=O)NC)ccc4n3CC3CC3)ccc21
